In ChEMBL document CHEMBL1126896, “Preparation and anti-HIV activity of O-acylated heparin and dermatan sulfate derivatives with low anticoagulant effect” (J Med Chem, 1993):

What was measured:
MT4 [1] = test: Effective concentration to achieve 50% protection of MT-4 cells against the cytopathic effect of HIV-2; type: functional, cell-based
MT4 [2] = test: Selectivity index for CC50 (cytotoxic concentration based on reduction of viability of mock-infected MT-4 cells) to that of EC50 against HIV-2; type: functional
Procedure, shortened: (§1)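 MT-4 cells at 3 × 10^5 cells/mL were infected with HIV-1 IIIB or HIV-2 ROD at 100 CCID50/mL, or mock-infected, alongside serial compound dilutions. Viability was read by MTT after 5 days at 37 °C. CC50 comes from mock-infected cells and EC50 from protection against cytopathicity. Index = CC50/EC50.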

MT4 [3] = test: Effective concentration to achieve 50% protection of MT-4 cells against the cytopathic effect of HIV-1; type: functional, cell-based
HuT78 [4] = test: Giant-cell formation between persistently HIV-2 infected HUT-78 cells and uninfected MOLT-4 cells; type: functional, cell-based
Procedure, shortened: (§2)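 MOLT-4 cells were co-cultured with an equal number of HUT-78 cells persistently infected with HIV-1 IIIB or HIV-2 ROD, with varying compound concentrations. Syncytia were counted by flow cytofluorography after 24 h. EC50 is the concentration giving 50% protection against giant-cell formation.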

[5] = In vitro anticoagulant activity determined by clotting test of activated partial thromboplastin time (APTT) on a pool of human plasma; type: functional
Procedure, shortened: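 Activated partial thromboplastin time clotting test on pooled human plasma, run on an automatic coagulometer. Activities were calculated according to the European Pharmacopoeia.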

HuT78 [6] = test: Giant-cell formation between persistently HIV-1 infected HUT-78 cells and uninfected MOLT-4 cells; type: functional, cell-based; procedure, shortened: as §2
MT4 [7] = test: Selectivity index for CC50 (cytotoxic concentration based on the reduction of the viability of mock-infected MT-4 cells) to that of EC50 against HIV-1; type: functional; procedure, shortened: as §1
[8] = Homo sapiens, MT4, read-out: EC50
[9] = Homo sapiens, HuT78, read-out: EC50

SMILES	EC50 (MT4 [1]; [8]) [µg/mL]	Selectivity index (MT4 [2])	EC50 (MT4 [3]; [8]) [µg/mL]	EC50 (HuT78 [4]; [9]) [µg/mL]	APTT [5] [IU mg-1]	EC50 (HuT78 [6]; [9]) [µg/mL]	Selectivity index (MT4 [7])	EC50 (MT4 [1]; mt4) [µg/mL]	EC50 (MT4 [3]; mt4) [µg/mL]	EC50 (HuT78 [4]; hut78) [µg/mL]	EC50 (HuT78 [6]; hut78) [µg/mL]
C=CCCOC(=O)/C=C(\CO)OC1OC(COS(=O)(=O)[O-])C(OC2OC(C(=O)OCCC=C)C(OC3OC(COS(=O)(=O)[O-])C(OC4OC(C(=O)OCCC=C)C(OC5OC(COS(=O)(=O)[O-])C(O)C(O)C5NS(=O)(=O)[O-])C(O)C4OS(=O)(=O)[O-])C(O)C3NS(=O)(=O)[O-])C(O)C2OS(=O)(=O)[O-])C(O)C1NS(=O)(=O)[O-].[Na+].[Na+].[Na+].[Na+].[Na+].[Na+].[Na+].[Na+] (stereo not given)	2.4	>208	0.6	2	3	90	>833				
CCCC(=O)OC/C(=C\C(=O)[O-])OC1OC(COS(=O)(=O)[O-])C(OC2OC(C(=O)[O-])C(OC3OC(COS(=O)(=O)[O-])C(OC4OC(C(=O)[O-])C(OC5OC(COS(=O)(=O)[O-])C(O)C(OC(=O)CCC)C5NC(C)=O)C(OC(=O)CCC)C4OS(=O)(=O)[O-])C(OC(=O)CCC)C3NC(C)=O)C(OC(=O)CCC)C2OS(=O)(=O)[O-])C(OC(=O)CCC)C1NC(C)=O.[Na+].[Na+].[Na+].[Na+].[Na+].[Na+].[Na+].[Na+] (stereo not given)	1.2	>417	0.5	20	6	15	>1000				
CCCCCCCCOC(=O)/C=C(\CO)OC1OC(COS(=O)(=O)[O-])C(OC2OC(C(=O)OCCCCCCCC)C(OC3OC(COS(=O)(=O)[O-])C(OC4OC(C(=O)OCCCCCCCC)C(OC5OC(COS(=O)(=O)[O-])C(O)C(O)C5NS(=O)(=O)[O-])C(O)C4OS(=O)(=O)[O-])C(O)C3NS(=O)(=O)[O-])C(O)C2OS(=O)(=O)[O-])C(O)C1NS(=O)(=O)[O-].[Na+].[Na+].[Na+].[Na+].[Na+].[Na+].[Na+].[Na+] (stereo in doubt; 7f)		>454	0.7	18	3	4	>714	1.1			
CCCCCC(=O)OC/C(=C\C(=O)[O-])OC1OC(COS(=O)(=O)[O-])C(OC2OC(C(=O)[O-])C(OC3OC(COS(=O)(=O)[O-])C(OC4OC(C(=O)[O-])C(OC5OC(CS(=O)(=O)[O-])C(O)C(OC(=O)CCCCC)C5NS(=O)(=O)[O-])C(OC(=O)CCCCC)C4OS(=O)(=O)[O-])C(OC(=O)CCCCC)C3NS(=O)(=O)[O-])C(OC(=O)CCCCC)C2OS(=O)(=O)[O-])C(OC(=O)CCCCC)C1NS(=O)(=O)[O-].[Na+].[Na+].[Na+].[Na+].[Na+].[Na+].[Na+].[Na+].[Na+].[Na+].[Na+] (stereo in doubt; 3f)		>500			4		>2500	1	0.2	100	7
CCCCCC(=O)OC/C(=C\C(=O)[O-])OC1OC(COS(=O)(=O)[O-])C(OC2OC(C(=O)[O-])C(OC3OC(COS(=O)(=O)[O-])C(OC4OC(C(=O)[O-])C(OC5OC(CS(=O)(=O)[O-])C(O)C(OC(=O)CCCCC)C5NS(=O)(=O)[O-])C(OC(=O)CCCCC)C4OS(=O)(=O)[O-])C(OC(=O)CCCCC)C3NS(=O)(=O)[O-])C(OC(=O)CCCCC)C2OS(=O)(=O)[O-])C(OC(=O)CCCCC)C1NS(=O)(=O)[O-].[Na+].[Na+].[Na+].[Na+].[Na+].[Na+].[Na+].[Na+].[Na+].[Na+].[Na+] (stereo in doubt; 3j)							>1250		0.4	10	2
CCCC(=O)OC/C(=C\C(=O)[O-])O[C@H]1O[C@H](COS(=O)(=O)[O-])[C@@H](O[C@@H]2O[C@@H](C(=O)[O-])[C@@H](O[C@H]3O[C@H](COS(=O)(=O)[O-])[C@@H](O[C@@H]4O[C@@H](C(=O)[O-])[C@@H](O[C@H]5O[C@H](CS(=O)(=O)[O-])[C@@H](O)[C@H](OC(=O)CCC)[C@H]5NS(=O)(=O)[O-])[C@H](OC(=O)CCC)[C@H]4OS(=O)(=O)[O-])[C@H](OC(=O)CCC)[C@H]3NS(=O)(=O)[O-])[C@H](OC(=O)CCC)[C@H]2OS(=O)(=O)[O-])[C@H](OC(=O)CCC)[C@H]1NS(=O)(=O)[O-].[Na+].[Na+].[Na+].[Na+].[Na+].[Na+].[Na+].[Na+].[Na+].[Na+].[Na+] (stereo in doubt; 4i)		>2941			16.8		>1852	0.16	0.27		2.1
CCCC(=O)OC/C(=C\C(=O)[O-])O[C@H]1O[C@H](COS(=O)(=O)[O-])[C@@H](O[C@@H]2O[C@@H](C(=O)[O-])[C@@H](O[C@H]3O[C@H](COS(=O)(=O)[O-])[C@@H](O[C@@H]4O[C@@H](C(=O)[O-])[C@@H](O[C@H]5O[C@H](CS(=O)(=O)[O-])[C@@H](O)[C@H](OC(=O)CCC)[C@H]5NS(=O)(=O)[O-])[C@H](OC(=O)CCC)[C@H]4OS(=O)(=O)[O-])[C@H](OC(=O)CCC)[C@H]3NS(=O)(=O)[O-])[C@H](OC(=O)CCC)[C@H]2OS(=O)(=O)[O-])[C@H](OC(=O)CCC)[C@H]1NS(=O)(=O)[O-].[Na+].[Na+].[Na+].[Na+].[Na+].[Na+].[Na+].[Na+].[Na+].[Na+].[Na+] (stereo in doubt; 4c)		40000			2.7		80	0.01	5		57.5
CCCCCC(=O)OCC1OC(OC2C(C(=O)[O-])OC(OC3C(NC(C)=O)C(OC4C(C(=O)[O-])OC(C)C(OC(=O)CCCCC)C4O)OC(COC(=O)CCCCC)C3OS(=O)(=O)[O-])C(OC(=O)CCCCC)C2OC(=O)CCCCC)C(NC(C)=O)C(OC)C1OS(=O)(=O)[O-].[Na+].[Na+].[Na+].[Na+] (stereo not given)	5.4	17.5	19.4		3.4	41	4				
CCCCCC(=O)OC/C(=C\C(=O)[O-])OC1OC(COS(=O)(=O)[O-])C(OC2OC(C(=O)[O-])C(OC3OC(COS(=O)(=O)[O-])C(OC4OC(C(=O)[O-])C(OC5OC(CS(=O)(=O)[O-])C(O)C(OC(=O)CCCCC)C5NS(=O)(=O)[O-])C(OC(=O)CCCCC)C4OS(=O)(=O)[O-])C(OC(=O)CCCCC)C3NS(=O)(=O)[O-])C(OC(=O)CCCCC)C2OS(=O)(=O)[O-])C(OC(=O)CCCCC)C1NS(=O)(=O)[O-].[Na+].[Na+].[Na+].[Na+].[Na+].[Na+].[Na+].[Na+].[Na+].[Na+].[Na+] (stereo in doubt; 3i)		>1666					>2600	0.3		13	
CCCCCC(=O)OC/C(=C\C(=O)[O-])OC1OC(COS(=O)(=O)[O-])C(OC2OC(C(=O)[O-])C(OC3OC(COS(=O)(=O)[O-])C(OC4OC(C(=O)[O-])C(OC5OC(CS(=O)(=O)[O-])C(O)C(OC(=O)CCCCC)C5NS(=O)(=O)[O-])C(OC(=O)CCCCC)C4OS(=O)(=O)[O-])C(OC(=O)CCCCC)C3NS(=O)(=O)[O-])C(OC(=O)CCCCC)C2OS(=O)(=O)[O-])C(OC(=O)CCCCC)C1NS(=O)(=O)[O-].[Na+].[Na+].[Na+].[Na+].[Na+].[Na+].[Na+].[Na+].[Na+].[Na+].[Na+] (stereo in doubt; 3g)		>650						0.8		75	6
CCCC(=O)OC/C(=C\C(=O)[O-])O[C@H]1O[C@H](COS(=O)(=O)[O-])[C@@H](O[C@@H]2O[C@@H](C(=O)[O-])[C@@H](O[C@H]3O[C@H](COS(=O)(=O)[O-])[C@@H](O[C@@H]4O[C@@H](C(=O)[O-])[C@@H](O[C@H]5O[C@H](CS(=O)(=O)[O-])[C@@H](O)[C@H](OC(=O)CCC)[C@H]5NS(=O)(=O)[O-])[C@H](OC(=O)CCC)[C@H]4OS(=O)(=O)[O-])[C@H](OC(=O)CCC)[C@H]3NS(=O)(=O)[O-])[C@H](OC(=O)CCC)[C@H]2OS(=O)(=O)[O-])[C@H](OC(=O)CCC)[C@H]1NS(=O)(=O)[O-].[Na+].[Na+].[Na+].[Na+].[Na+].[Na+].[Na+].[Na+].[Na+].[Na+].[Na+] (stereo in doubt; 3e)		1261			11		1357	0.28	0.26		1.5
O=C([O-])/C=C(\COC(=O)CCC(=O)[O-])OC1OC(COS(=O)(=O)[O-])C(OC2OC(C(=O)[O-])C(OC3OC(COS(=O)(=O)[O-])C(OC4OC(C(=O)[O-])C(OC5OC(COS(=O)(=O)[O-])C(O)C(OC(=O)CCC(=O)[O-])C5NS(=O)(=O)[O-])C(OC(=O)CCC(=O)[O-])C4OS(=O)(=O)[O-])C(OC(=O)CCC(=O)[O-])C3NS(=O)(=O)[O-])C(OC(=O)CCC(=O)[O-])C2OS(=O)(=O)[O-])C(OC(=O)CCC(=O)[O-])C1NS(=O)(=O)[O-].[Na+].[Na+].[Na+].[Na+].[Na+].[Na+].[Na+].[Na+].[Na+].[Na+].[Na+].[Na+].[Na+].[Na+].[Na+].[Na+].[Na+] (stereo not given)	5	>100	0.2		3.1	> 100	>2500				
